One assay deals with T1, E-selectin (Homo sapiens, UniProt P16581).
T1 sequence (P16581 whole entry): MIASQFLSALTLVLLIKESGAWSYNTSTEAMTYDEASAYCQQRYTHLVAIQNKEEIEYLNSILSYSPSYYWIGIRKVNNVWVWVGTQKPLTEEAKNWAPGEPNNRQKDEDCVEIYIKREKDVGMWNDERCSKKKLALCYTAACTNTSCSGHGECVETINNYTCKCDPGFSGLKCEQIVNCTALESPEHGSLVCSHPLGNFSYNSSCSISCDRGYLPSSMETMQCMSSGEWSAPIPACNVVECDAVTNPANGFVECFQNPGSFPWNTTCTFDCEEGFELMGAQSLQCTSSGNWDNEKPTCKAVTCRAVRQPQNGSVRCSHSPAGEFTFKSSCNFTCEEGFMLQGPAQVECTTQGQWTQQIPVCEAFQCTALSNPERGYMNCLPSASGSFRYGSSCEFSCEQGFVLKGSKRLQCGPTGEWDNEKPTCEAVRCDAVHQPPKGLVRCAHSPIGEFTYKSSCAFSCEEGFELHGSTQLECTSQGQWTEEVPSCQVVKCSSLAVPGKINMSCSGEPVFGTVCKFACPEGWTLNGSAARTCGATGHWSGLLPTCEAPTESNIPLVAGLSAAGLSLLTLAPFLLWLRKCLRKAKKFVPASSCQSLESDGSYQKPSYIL
Nature of the assay: Antagonist activity at E-selectin (unknown origin) assessed as adhesion to [3H]thymidine-labelled human HL60 cells by static assay. Type of assay: cell-based, HL-60. In a few lines: (§1)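 HL-60 cells labelled with [3H]thymidine in the culture medium. Wells precoated with goat anti-human IgG, then E- or P-selectin IgG (per line) captured. Labelled cells incubated on the immobilized selectin with test compound over a dose range. Non-adherent cells washed off, bound radioactivity counted, and IC50 derived from the dose-dependent loss of adherent cells.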

Assay [1] concerns the target T2, P-selectin (Homo sapiens, UniProt P16109).
T2 sequence (P16109 whole entry): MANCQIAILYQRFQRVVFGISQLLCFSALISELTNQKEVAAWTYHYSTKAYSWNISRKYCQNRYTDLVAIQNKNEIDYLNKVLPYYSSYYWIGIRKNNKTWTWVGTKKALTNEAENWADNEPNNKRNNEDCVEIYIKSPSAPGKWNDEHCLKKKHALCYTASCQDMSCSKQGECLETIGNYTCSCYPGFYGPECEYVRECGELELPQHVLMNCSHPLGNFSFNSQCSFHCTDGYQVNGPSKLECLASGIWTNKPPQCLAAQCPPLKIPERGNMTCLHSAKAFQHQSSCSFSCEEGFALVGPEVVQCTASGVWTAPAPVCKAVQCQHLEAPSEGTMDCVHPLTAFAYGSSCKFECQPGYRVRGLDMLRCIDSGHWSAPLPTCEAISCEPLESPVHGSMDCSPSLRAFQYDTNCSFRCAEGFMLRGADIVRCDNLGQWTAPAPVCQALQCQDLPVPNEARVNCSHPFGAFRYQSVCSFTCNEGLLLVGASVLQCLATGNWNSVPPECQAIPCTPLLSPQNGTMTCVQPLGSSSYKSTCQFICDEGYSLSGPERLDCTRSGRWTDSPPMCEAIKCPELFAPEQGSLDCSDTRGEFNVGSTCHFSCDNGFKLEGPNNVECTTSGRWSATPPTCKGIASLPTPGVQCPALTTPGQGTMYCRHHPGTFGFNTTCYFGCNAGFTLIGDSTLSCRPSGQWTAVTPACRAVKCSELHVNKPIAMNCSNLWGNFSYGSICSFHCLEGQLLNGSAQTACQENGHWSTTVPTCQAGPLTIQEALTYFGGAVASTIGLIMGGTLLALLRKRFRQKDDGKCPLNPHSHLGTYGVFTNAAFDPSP
Nature of the assay: Antagonist activity at P-selectin (unknown origin) assessed as adhesion to [3H]thymidine-labelled human HL60 cells by static assay. It counts as cell-based, HL-60. A digest of the protocol: as §1

Assay [2] deals with T2, P-selectin. Nature of the assay: Antagonist activity at P-selectin (unknown origin) by surface plasmon resonance-based dynamic assay.
Another assay has as its system Mus musculus. The assay is described as follows: Inhibition of TNFalpha-induced decrease in leukocyte rolling flux in mouse cremaster at 100 mg/kg, iv. It counts as functional, organism-based. The arrangement: dose 100 mg/kg. In a few lines: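 Intravital microscopy of mouse cremaster. Mice receive rmTNFα in 150 μL saline. Compound in saline, or saline alone, is given intrajugularly at 100 mg/kg. Leukocyte rolling is read before and 10 min after injection. Means of 5 readings per venule, 10 venules per mouse, 5–6 mice per condition (±SEM).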

Molecules are shown by their SMILES. The source made the active and inactive calls. The calls are words filed in the database; no cut-off is given here.

By IC50 is commonly meant the concentration that gives 50% inhibition.

Consider `COC(=O)[C@H](O[C@@H]1O[C@@H](C)[C@@H](O)[C@@H](O)[C@@H]1O)[C@@H](O[C@@H]1O[C@H](CO)[C@H](OC(=O)c2ccccc2)[C@H](O[C@H](Cc2ccccc2)C(=O)O)[C@H]1OC(=O)c1ccccc1)C(=O)OC`, for which the 50% inhibitory concentration (IC50) on E-selectin came to 140 µM; on P-selectin [1], 110 µM; against P-selectin [2], 18 µM. `COC(=O)[C@H](O[C@@H]1O[C@H](CO)[C@H](OC(=O)c2ccccc2)[C@H](O[C@H](Cc2ccccc2)C(=O)O)[C@H]1OC(=O)c1ccccc1)[C@@H](O[C@@H]1O[C@@H](C)[C@@H](O)[C@@H](O)[C@@H]1O)C(=O)OC(C)C`: at P-selectin [2], half-maximal inhibition (IC50) was put at 16 µM. In the case of `CC(C)OC(=O)[C@H](O[C@@H]1O[C@@H](C)[C@@H](O)[C@@H](O)[C@@H]1O)[C@@H](O[C@@H]1O[C@H](CO)[C@H](OC(=O)c2ccccc2)[C@H](O[C@H](Cc2ccccc2)C(=O)O)[C@H]1OC(=O)c1ccccc1)C(=O)OC(C)C`, the figures for the half-inhibitory concentration (IC50) on E-selectin, on P-selectin [1] and at P-selectin [2] were 76 µM, 67 µM and 8 µM, respectively. In the case of `COC(=O)[C@H](O[C@@H]1O[C@@H](C)[C@@H](O)[C@@H](O)[C@@H]1O)[C@@H](O[C@@H]1O[C@H](CO)[C@H](O)[C@H](O[C@H](Cc2ccccc2)C(=O)O)[C@H]1O)C(=O)OC`, the values for the IC50 on E-selectin and at P-selectin [1] were 5460 µM and 4840 µM, respectively. `COC(=O)[C@H](O[C@@H]1O[C@@H](C)[C@@H](O)[C@@H](O)[C@@H]1O)[C@@H](O[C@@H]1O[C@H](CO)[C@H](OC(=O)c2ccccc2)[C@H](O[C@H](Cc2ccccc2)C(=O)O)[C@H]1OC(=O)c1ccccc1)C(=O)OC(C)C` gave a concentration for half-maximal inhibition (IC50) on P-selectin [2] of 21 µM. On the same count and under the same terms, the figure for `CC(C)OC(=O)[C@H](O[C@@H]1O[C@@H](C)[C@@H](O)[C@@H](O)[C@@H]1O)[C@@H](O[C@@H]1O[C@H](CO)[C@H](OC(=O)c2ccccc2)[C@H](O[C@H](Cc2ccccc2)C(=O)O)[C@H]1O)C(=O)OC(C)C` is 19 µM. With `CC(C)OC(=O)[C@H](O[C@@H]1O[C@@H](C)[C@@H](O)[C@@H](O)[C@@H]1O)[C@@H](O[C@@H]1O[C@H](CO)[C@H](O)[C@H](O[C@H](Cc2ccccc2)C(=O)O)[C@H]1OC(=O)c1ccccc1)C(=O)OC(C)C`, the half-maximal inhibitory concentration (IC50) was found to be 220 µM on E-selectin, 190 µM on P-selectin [1] and 34 µM against P-selectin [2]. As to `CC(=O)N[C@H]1[C@H]([C@H](O)[C@H](O)CO)O[C@@](O[C@H]2[C@@H](O)[C@@H](CO)O[C@@H](O[C@@H]([C@H](O[C@@H]3O[C@@H](C)[C@@H](O)[C@@H](O)[C@@H]3O)[C@H](C=O)NC(C)=O)[C@H](O)CO)[C@@H]2O)(C(=O)O)C[C@@H]1O`, in the assay with Mus musculus, the inhibition entry is “Active”. As to `COC(=O)[C@H](O[C@@H]1O[C@@H](C)[C@@H](O)[C@@H](O)[C@@H]1O)[C@@H](O[C@@H]1O[C@H](CO)[C@H](O)[C@H](O[C@H](Cc2ccccc2)C(=O)O)[C@H]1OC(=O)c1ccccc1)C(=O)OC`, the IC50 turned out to be 2080 µM at E-selectin, 1900 µM at P-selectin [1] and 520 µM against P-selectin [2]. As for `CC(C)OC(=O)[C@H](O[C@H]1O[C@@H](CO)[C@H](OC(=O)c2ccccc2)[C@@H](O[C@@H](Cc2ccccc2)C(=O)O)[C@H]1OC(=O)c1ccccc1)[C@@H](O[C@H]1O[C@@H](C)[C@@H](O)[C@@H](O)[C@@H]1O)C(=O)OCCc1cn(CCCCCOC(=O)[C@H](O[C@@H]2O[C@@H](C)[C@@H](O)[C@@H](O)[C@H]2O)[C@@H](O[C@@H]2O[C@H](CO)[C@H](OC(=O)c3ccccc3)[C@H](O[C@H](Cc3ccccc3)C(=O)O)[C@H]2OC(=O)c2ccccc2)C(=O)OC(C)C)nn1`, the midpoint of inhibition on P-selectin [2], the IC50, lay at 8 µM.

Source of the values: ChEMBL document CHEMBL3352221, “Acyclic tethers mimicking subunits of polysaccharide ligands: selectin antagonists” (ACS Med Chem Lett, 2014).
